Source: publication PMC5791907 (European journal of medicinal chemistry, 2018)

Key:
HeLa cells [1] = experiment: Apoptosis assay; type: cell-based, human; details: 24 h incubation, further increased at 48 h
HeLa cells [2] = experiment: Flow cytometric analysis of cell cycle distribution; type: cell-based, human; details: 24 h treatment, evident at 500 nM
Summary of the method: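 HeLa cells (5 × 10^5) exposed to a range of test compound concentrations for 24 h, collected, and fixed in ice-cold 70% ethanol. Treated with lysis buffer containing RNase A and 0.1% Triton X-100, stained with PI, then analysed by flow cytometry. Phase distribution taken from DNA histograms. Mean ± SEM of two independent experiments.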

[3] = system: L1210, FM3A, CEM and HeLa cell lines; experiment: Antiproliferative activity over the panel of four cancer cell lines; type: cell-based
Summary of the method: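 Cells were seeded at 300,000–500,000 cells/mL with serial dilutions of test compound and incubated at 37 °C: 2 days for L1210 and FM3A, 3 days for CEM, and 4 days for HeLa. Cell number was counted with a Coulter counter. For each line, IC50 was the concentration that inhibited proliferation by 50%.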

HeLa cells [4] = experiment: Mitochondrial membrane potential; type: cell-based, human; details: 100–250 nM, 6-48 h
Summary of the method: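 HeLa cells treated with test compound for 6, 12, 24 or 48 h, then stained with the lipophilic cationic probe JC-1. Mitochondrial potential read by flow cytometry. Data are mean ± SEM of three independent experiments.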

HeLa cells [5] = experiment: Western blot analysis of cell cycle checkpoint and apoptosis proteins; type: cell-based, human
HeLa cells [6] = experiment: ROS production; type: cell-based, human; details: 250 nM, starting after 12–24 h

## COC(=O)c1sc(-c2ccccc2)cc1Nc1cc(OC)c(OC)c(OC)c1 [Compound 4a, Methyl 5-phenyl-3-[(3,4,5-trimethoxyphenyl)amino]thiophene-2-carboxylate]
HeLa cells [1]
  Induction of apoptosis (annexin-V/PI): induced a significant proportion of apoptotic cells
HeLa cells [2]
  Effect on cell cycle progression: induced a G2/M arrest

## COC(=O)c1sc(-c2cccs2)cc1Nc1cc(OC)c(OC)c(OC)c1 [Compound 4c, Methyl 4-[(3,4,5-trimethoxyphenyl)amino]-[2,2′-bithiophene]-5-carboxylate]
HeLa cells [1]
  Induction of apoptosis (annexin-V/PI): induced a significant proportion of apoptotic cells
[3]; read-out: mean IC50 value (antiproliferative activity), mean over cell lines
  IC50: 140 nM
HeLa cells [4]
  Mitochondrial depolarization (cells with low Δψmt): time-dependent increase in the percentage of cells with low Δψmt
HeLa cells [2]
  Effect on cell cycle progression: induced a G2/M arrest
HeLa cells [5]
  PARP cleavage: concentration-and time-dependent cleavage of PARP
HeLa cells [5]; 24 h, concentration-dependent, marked reduction at 48 h
  cyclin B1 expression: increase in cyclin B1 expression
HeLa cells [5]; 24 h, even at 100 nM
  cdc25c expression: marked reduction in the expression of phosphatase cdc25c
HeLa cells [5]; 24 h and 48 h, 250 nM
  phosphorylated Cdk1: decrease in the phosphorylated form of cyclin dependent kinase-1
HeLa cells [5]; starting after 24 h, even at 0.1 μM
  expression of anti-apoptotic proteins Bcl-2 and Mcl-1: decreased
HeLa cells [6]
  ROS production: induced significant production of ROS

## COC(=O)c1sc(-c2ccc(C)cc2)cc1Nc1cc(OC)c(OC)c(OC)c1 [Compound 4i, Methyl 5-(p-tolyl)-3-[(3,4,5-trimethoxyphenyl)amino]thiophene-2-carboxylate]
HeLa cells [1]
  Induction of apoptosis (annexin-V/PI): induced a significant proportion of apoptotic cells
HeLa cells [2]
  Effect on cell cycle progression: induced a G2/M arrest

## COC(=O)c1sc(-c2cc(OC)c(OC)c(OC)c2)cc1Nc1cc(OC)c(OC)c(OC)c1 [Compound 4p, Methyl 5-(3,4,5-trimethoxyphenyl)-3-[(3,4,5-trimethoxyphenyl)amino]thiophene-2-carboxylate]
[3]; four cancer cell lines
  antiproliferative activity (in words): not active
